Source: ChEMBL document CHEMBL1275439, “Acquisition of a plasmid-borne blaOXA-58 gene with an upstream IS1008 insertion conferring a high level of carbapenem resistance to Acinetobacter baumannii” (2008)
Converted amounts (≈) assume the structure as drawn.

Legend:
Type in all cases: functional
Escherichia coli [1] = test: Antimicrobial activity against Escherichia coli DH5alpha by broth dilution test
Escherichia coli [2] = test: Antimicrobial activity against Escherichia coli DH5alpha harboring plasmid containing OXA-58-3 by broth dilution test
Escherichia coli [3] = test: Antimicrobial activity against Escherichia coli DH5alpha harboring plasmid containing OXA-58-4 by broth dilution test
Acinetobacter baumannii [4] = test: Antimicrobial activity against Acinetobacter baumannii TVICU53 by broth dilution test
Summary of the method: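 MICs by broth dilution on automated susceptibility plates, or by agar dilution, read and interpreted per CLSI guidelines; carbapenem MICs confirmed by Etest. Clinical isolate tested against a panel of aminoglycosides, β-lactams, β-lactam/inhibitor combinations, carbapenems, ciprofloxacin, chloramphenicol and trimethoprim-sulfamethoxazole. E. coli ATCC 25922 and P. aeruginosa ATCC 27853 run as quality controls. All tests done in duplicate.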

Acinetobacter baumannii [5] = test: Antimicrobial activity against Acinetobacter baumannii Ab290 by broth dilution test
Summary of the method: (§1)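 MICs determined by broth dilution on automated Sensititre susceptibility plates or by agar dilution, interpreted per CLSI guidelines. Carbapenem MICs confirmed by Etest. E. coli ATCC 25922 and P. aeruginosa ATCC 27853 served as quality-control strains. All tests done in duplicate.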

Acinetobacter baumannii [6] = test: Antimicrobial activity against Acinetobacter baumannii Ab290 harboring TVICU53 plasmid by broth dilution test
Summary of the method: (§2)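 Recombinant plasmids were electroporated (2.5 kV, 25 µF) into electrocompetent cells harvested at exponential phase (OD600 0.5–0.7). Cells were recovered in SOC broth at 37°C for 1 h and selected on antibiotics. MICs were then read by Sensititre broth dilution or agar dilution per CLSI, with carbapenems confirmed by Etest. Tests were run in duplicate with ATCC 25922/27853 controls.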

Acinetobacter baumannii [7] = test: Antimicrobial activity against Acinetobacter baumannii Ab290 containing plasmid harboring OXA-58-3 by broth dilution test; summary of the method: as §2
Acinetobacter baumannii [8] = test: Antimicrobial activity against Acinetobacter baumannii Ab290 containing plasmid harboring OXA-58-4 by broth dilution test; summary of the method: as §2
Acinetobacter baumannii [9] = test: Antimicrobial activity against Acinetobacter baumannii ATCC 15151T by broth dilution test; summary of the method: as §1
Acinetobacter baumannii [10] = test: Antimicrobial activity against Acinetobacter baumannii ATCC 15151T containing plasmid harboring OXA-58-3 by broth dilution test; summary of the method: as §2

| Compound | MIC (Escherichia coli [1]) [µg/mL] | MIC (Escherichia coli [2]) [µg/mL] | MIC (Escherichia coli [3]) [µg/mL] | MIC (Acinetobacter baumannii [4]) [µg/mL] | MIC (Acinetobacter baumannii [5]) [µg/mL] | MIC (Acinetobacter baumannii [6]) [µg/mL] | MIC (Acinetobacter baumannii [7]) [µg/mL] | MIC (Acinetobacter baumannii [8]) [µg/mL] | MIC (Acinetobacter baumannii [9]) [µg/mL] | MIC (Acinetobacter baumannii [10]) [µg/mL] |
| --- | --- | --- | --- | --- | --- | --- | --- | --- | --- | --- |
| CC1(C)S[C@@H]2[C@H](NC(=O)[C@H](N)c3ccc(O)cc3)C(=O)N2[C@H]1C(=O)O [AMOXICILLIN] | 8 (≈ 21.9 µM) | > 256 | > 256 | > 256 | 32 (≈ 87.6 µM) | > 256 | > 256 | > 256 | > 256 |  |
| C[C@H]1[C@H](NC(=O)/C(=N\OC(C)(C)C(=O)O)c2csc(N)n2)C(=O)N1S(=O)(=O)O [AZTREONAM] | < 0.12 | < 0.12 |  | 64 (≈ 147 µM) |  | 16 (≈ 36.7 µM) | 16 (≈ 36.7 µM) |  | 64 (≈ 147 µM) | 128 (≈ 294 µM) |
| Cc1nnc(SCC2=C(C(=O)O)N3C(=O)[C@@H](NC(=O)Cn4cnnn4)[C@H]3SC2)s1 [CEFAZOLIN] | 4 (≈ 8.8 µM) | 8 (≈ 17.6 µM) |  | > 128 | > 128 |  |  |  | > 128 |  |
| CO/N=C(\C(=O)N[C@@H]1C(=O)N2C(C(=O)O)=C(COC(C)=O)CS[C@H]12)c1csc(N)n1 [CEFOTAXIME] | < 0.12 |  |  | 64 (≈ 141 µM) | 8 (≈ 17.6 µM) | 8 (≈ 17.6 µM) | 8 (≈ 17.6 µM) |  | 16 (≈ 35.1 µM) | 16 (≈ 35.1 µM) |
| CC(C)(O/N=C(\C(=O)N[C@@H]1C(=O)N2C(C(=O)[O-])=C(C[n+]3ccccc3)CS[C@H]12)c1csc(N)n1)C(=O)O [CEFTAZIDIME] | < 0.12 | < 0.12 |  | 128 (≈ 234 µM) | 4 (≈ 7.32 µM) | 4 (≈ 7.32 µM) | 4 (≈ 7.32 µM) |  | 8 (≈ 14.6 µM) | 8 (≈ 14.6 µM) |
| CO/N=C(\C(=O)N[C@@H]1C(=O)N2C(C(=O)O)=C(COC(N)=O)CS[C@H]12)c1ccco1 [CEFUROXIME] | 4 (≈ 9.43 µM) | 4 (≈ 9.43 µM) |  | > 128 | 32 (≈ 75.4 µM) | 32 (≈ 75.4 µM) | 32 (≈ 75.4 µM) |  | > 128 |  |
| C[C@@H](O)[C@H]1C(=O)N2C(C(=O)O)=C(SCCNC=N)C[C@H]12 [IMIPENEM ANHYDROUS] | 0.25 (≈ 0.835 µM) | 2 (≈ 6.68 µM) | 0.25 (≈ 0.835 µM) | 64 (≈ 214 µM) | 0.25 (≈ 0.835 µM) | 32 (≈ 107 µM) | 64 (≈ 214 µM) | 1 (≈ 3.34 µM) | 0.5 (≈ 1.67 µM) | 32 (≈ 107 µM) |
| C[C@@H](O)[C@H]1C(=O)N2C(C(=O)O)=C(S[C@@H]3CN[C@H](C(=O)N(C)C)C3)[C@H](C)[C@H]12 [MEROPENEM] | < 0.25 |  |  | 16 (≈ 41.7 µM) | 0.25 (≈ 0.652 µM) | 16 (≈ 41.7 µM) | 16 (≈ 41.7 µM) | 0.5 (≈ 1.3 µM) | 0.5 (≈ 1.3 µM) | 32 (≈ 83.4 µM) |
| CC1(C)S[C@@H]2[C@H](NC(=O)[C@H](C(=O)O)c3ccsc3)C(=O)N2[C@H]1C(=O)O [TICARCILLIN] | 8 (≈ 20.8 µM) | > 1020 | 256 (≈ 666 µM) | > 1020 | 16 (≈ 41.6 µM) | > 1020 | > 1020 | 256 (≈ 666 µM) | 8 (≈ 20.8 µM) | > 1020 |
